Activity calls are given as the source filed them. The calls are words filed in the database; no cut-off is given here.
Legend:
MCF7 [1] = experiment: Cell cycle arrest in human MCF7 cells assessed as decrease in Cdc25c protein expression; assay type: functional, cell-based; details: dose 1-4 nM
In short: (§1)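 MCF-7 seeded 4 × 10⁵ per well for 24 h, then DMSO or compound at 1, 2, 4 nM for 24 h. Lysates protein-normalized to 3 mg/mL by BCA, resolved on 4–20% SDS-PAGE and immunoblotted. Bands quantified relative to β-actin (cell-cycle proteins) or GAPDH (apoptosis proteins); n = 3.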

Tubulin (Homo sapiens) [2] = biological target: T1, Tubulin (Homo sapiens) (UniProt P68371+Q9H4B7+P0DPH7+P68366+Q13509+Q71U36+P04350+Q3ZCM7+P07437+P68363+Q9BQE3+Q6PEY2+Q13885+Q9BVA1+Q9BUF5); experiment: Induction of microtubule damage in human MCF7 cells incubated for 48 hrs by DAPI staining based immunofluorescence assay; assay type: cell-based; details: dose 0.5-4 nM
In short: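 Blocked with goat serum for 20 min, probed with anti-β-tubulin for 2 h, fluorescent secondary antibody and DAPI nuclear stain, imaged by laser confocal microscopy.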

MCF7 [3] = experiment: Induction of mitochondrial membrane potential loss in human MCF7 cells at 1 nM measured after 24 hrs by JC-1 staining based flow cytometry analysis (reference value: 3.01%); assay type: functional
MCF7 [4] = experiment: Induction of apoptosis in human MCF7 cells assessed as necrotic cells at 2 nM measured after 24 hrs by Annexin V-FITC and PI staining based flow cytometry assay (reference value: 0.9%); assay type: functional
MCF7 [5] = experiment: Induction of apoptosis in human MCF7 cells assessed as necrotic cells at 2 nM measured after 24 hrs by Annexin V-FITC and PI staining based flow cytometry assay (reference value: 0.28%); assay type: functional
MCF7 [6] = experiment: Antiproliferative activity against human MCF7 cells assessed as reduction in cell viability incubated for 48 hrs by MTT assay; assay type: functional, cell-based; details: MCF7, 48 h
In short: (§2)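 Cells seeded at 5 × 10³ per well, incubated overnight, then exposed to a range of compound concentrations for 48 h. MTT added for 4 h, medium replaced with DMSO, absorbance read at 570 nm. MCF-7, L-O2 grown in DMEM; MCF-10A, MCF-7/ADR in RPMI 1640. Three independent runs.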

MCF7 [7] = experiment: Antitumor activity against human MCF7 cells xenografted in BALB/c nude mouse assessed as increase in apoptotic cells at 1 mg/kg, iv administered every 2 days for 21 days by TUNEL staining based assay; assay type: functional, organism-based; details: time 21.0 day
In short: (§3)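 Same subcutaneous MCF-7 nude-mouse xenografts dosed iv every 2 days for 21 days. Tumors then fixed, paraffin-embedded and sectioned. Apoptotic cells detected by TUNEL fluorescent staining with DNA counterstain; microvessel density measured by anti-CD31 immunohistochemistry.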

[8] = Antiproliferative activity against human MCF7/ADR cells assessed as reduction in cell viability incubated for 48 hrs by MTT assay; assay type: functional, cell-based; details: MCF7, 48 h
In short: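 Cells seeded at 5 × 10³ per well, incubated overnight, then exposed to a range of compound concentrations for 48 h. MTT added for 4 h, medium replaced with DMSO, absorbance read at 570 nm. Three independent runs.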

MCF7 [9] = experiment: Cell cycle arrest in human MCF7 cells assessed as increase in Cyclin B1 protein expression; details: dose 1-4 nM
MCF7 [10] = experiment: Induction of apoptosis in human MCF7 cells assessed as late apoptotic cells at 0.5 nM measured after 24 hrs by Annexin V-FITC and PI staining based flow cytometry assay (reference value: 2.06%); assay type: functional
MCF7 [11] = experiment: Induction of apoptosis in human MCF7 cells assessed as decrease in of Bcl-2 protein expression at 1 to 4 nM; assay type: functional, cell-based; details: dose 1-4 nM; in short: as §1
[12] = biological target: Tubulin beta (Homo sapiens) (UniProt P68371+Q9H4B7+Q13509+P04350+Q3ZCM7+P07437+Q13885+Q9BVA1+Q9BUF5+A6NNZ2); experiment: Inhibition of beta-tubulin polymerization in human MCF7 cells assessed as inhibition of EBI-beta-tubulin adduct formation at 1 to 4 nM measured after 2 hrs by Western blot-based EBI competition assay; assay type: cell-based; details: dose 1-4 nM
Tubulin (Homo sapiens) [13] = biological target: T1, Tubulin (Homo sapiens); experiment: Induction of microtubule depolymerization in human MCF7 cells at 10 uM measured every 5 mins for 60 mins by spectrophotometric method; assay type: cell-based
In short: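 Purified tubulin at 2 mg/mL in PEM buffer preincubated on ice with compound or DMSO. PEG added to a final 3 mg/mL, then polymerization followed at 37 °C by absorbance at 350 nm every 5 min for 60 min.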

MCF7 [14] = experiment: Induction of ROS generation in human MCF7 cells at 2 nM measured after 24 hrs in presence of N-acetylcysteine by DCFH-DA staining based flow cytometric analysis; assay type: functional
In short: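 MCF-7 seeded 4 × 10⁵ per well for 24 h, then DMSO or 0.5, 1, 2 nM for 24 h. Loaded with DCFH-DA for 30 min in the dark, resuspended in serum-free medium, DCF fluorescence measured by flow cytometry. For scavenger condition, 2.5 mM N-acetyl-L-cysteine pretreatment, then 2 nM for 24 h. Three runs.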

MCF7 [15] = experiment: Induction of apoptosis in human MCF7 cells assessed as increase in cleaved Caspase-3 protein expression at 1 to 4 nM; assay type: functional, cell-based; details: dose 1-4 nM; in short: as §1
MCF7 [16] = experiment: Cell cycle arrest in human MCF7 cells assessed as decrease in Cdc2 protein expression; assay type: functional, cell-based; details: dose 1-4 nM; in short: as §1
MCF7 [17] = experiment: Induction of apoptosis in human MCF7 cells assessed as early apoptotic cells at 0.5 nM measured after 24 hrs by Annexin V-FITC and PI staining based flow cytometry assay (reference value: 0.90%); assay type: functional
MCF7 [18] = experiment: Antitumor activity against human MCF7 cells xenografted in BALB/c nude mouse assessed as reduction in tumor microvessel density at 1 mg/kg, iv administered every 2 days and measured after 21 days by immunohistochemistry analysis; assay type: functional, organism-based; details: time 21.0 day; in short: as §3
MCF7 [19] = experiment: Induction of apoptosis in human MCF7 cells assessed as increase in PARP protein expression at 1 to 4 nM; assay type: functional, cell-based; details: dose 1-4 nM; in short: as §1
MCF7 [20] = experiment: Induction of apoptosis in human MCF7 cells assessed as necrotic cells at 1 nM measured after 24 hrs by Annexin V-FITC and PI staining based flow cytometry assay (reference value: 0.28%); assay type: functional
L02 = experiment: Antiproliferative activity against human L-O2 cells assessed as reduction in cell viability incubated for 48 hrs by MTT assay; assay type: cell-based; details: L02, 48 h; in short: as §2

SMILES: Cc1nc(N(C)c2ccc3c(c2)cc(C)n3C)c2ccccc2n1
- Activity (MCF7 [1]): Dose-Dependent Effect
- Activity (Tubulin (Homo sapiens) [2]): Dose-Dependent Effect
- Activity (MCF7 [3]): 6.49%
- Activity (MCF7 [4]): 8.3%
- Activity (MCF7 [5]): 4.51%
- IC50 (MCF7 [6]): 0.9 nM
- Activity (MCF7 [7]): Active
- IC50 [8]: 0.9 nM
- Activity (MCF7 [9]): Dose-Dependent Effect
- Activity (MCF7 [10]): 2.17%
- Activity (MCF7 [11]): Active
- inhibition [12]: Active
- Activity (Tubulin (Homo sapiens) [13]): Active
- Activity (MCF7 [14]): 24.7%
- Activity (MCF7 [15]): Active
- Activity (MCF7 [16]): Dose-Dependent Effect
- Activity (MCF7 [17]): 1.28%
- Activity (MCF7 [18]): Active
- Activity (MCF7 [19]): Active
- Activity (MCF7 [20]): 3.27%
- IC50 (L02): 4.6 nM
